Active and inactive are the calls of the source. The calls are words filed in the database; no cut-off is given here.
Tested on: not listed separately
Test: Dissociation constant, pKa of the compound
Assay type: physicochemical
Summary of the method: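 UV spectrophotometric titration. Compound dissolved in 10% aqueous methanol, then mixed 1:1 with NaOH (0.002–6 M) and 1 M HCl to a final 150 µM. Absorbance read at 312 nm across the pH series.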
Compound `O=C(c1ccc(Br)cc1)C1CN=C2C=CC=CN2C1` (configuration not stated) has a pKa of 12.4.

Biological target: T1, Nitric oxide synthase 3 (Bos taurus, UniProt P29473)
T1 sequence (P29473 whole entry): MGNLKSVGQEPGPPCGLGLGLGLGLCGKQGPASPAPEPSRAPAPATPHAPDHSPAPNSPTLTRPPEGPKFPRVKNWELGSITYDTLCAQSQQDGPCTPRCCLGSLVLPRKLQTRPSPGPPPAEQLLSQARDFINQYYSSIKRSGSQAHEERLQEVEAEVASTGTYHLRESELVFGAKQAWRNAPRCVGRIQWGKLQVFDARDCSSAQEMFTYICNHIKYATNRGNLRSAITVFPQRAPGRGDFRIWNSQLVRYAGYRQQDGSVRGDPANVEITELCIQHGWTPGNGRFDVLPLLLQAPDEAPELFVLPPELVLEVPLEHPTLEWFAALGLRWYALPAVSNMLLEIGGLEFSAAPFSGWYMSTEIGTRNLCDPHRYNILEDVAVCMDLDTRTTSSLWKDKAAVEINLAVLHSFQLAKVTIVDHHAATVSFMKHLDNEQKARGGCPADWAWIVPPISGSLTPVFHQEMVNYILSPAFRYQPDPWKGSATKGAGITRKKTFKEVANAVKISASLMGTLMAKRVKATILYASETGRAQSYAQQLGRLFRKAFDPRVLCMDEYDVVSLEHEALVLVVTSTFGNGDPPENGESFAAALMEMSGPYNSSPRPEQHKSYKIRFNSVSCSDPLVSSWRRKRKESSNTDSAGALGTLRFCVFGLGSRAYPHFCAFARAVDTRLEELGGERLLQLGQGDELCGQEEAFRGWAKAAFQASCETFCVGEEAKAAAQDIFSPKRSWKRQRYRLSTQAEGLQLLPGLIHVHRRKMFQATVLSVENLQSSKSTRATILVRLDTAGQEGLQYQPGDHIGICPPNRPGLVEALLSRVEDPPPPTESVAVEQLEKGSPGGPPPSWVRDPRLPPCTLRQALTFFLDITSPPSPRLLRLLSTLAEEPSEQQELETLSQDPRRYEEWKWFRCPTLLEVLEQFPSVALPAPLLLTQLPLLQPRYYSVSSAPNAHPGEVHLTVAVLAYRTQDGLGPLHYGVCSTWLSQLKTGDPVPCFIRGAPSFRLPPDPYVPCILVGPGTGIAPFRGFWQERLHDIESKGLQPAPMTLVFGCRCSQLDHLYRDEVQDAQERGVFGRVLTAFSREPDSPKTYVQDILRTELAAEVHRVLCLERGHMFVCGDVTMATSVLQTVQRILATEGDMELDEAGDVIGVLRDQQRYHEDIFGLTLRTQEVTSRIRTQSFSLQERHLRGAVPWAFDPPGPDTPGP
Test: Inhibition of bovine recombinant eNOS expressed in Escherichia coli assessed as conversion of [gamma-14C]L-arginine to [14C]L-citrulline by radioactive assay
Summary of the method: (§1)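 CaCl2/CaM present for nNOS (S. cerevisiae) and eNOS (E. coli) but omitted for iNOS (E. coli). Citrulline separated by Dowex cation exchange, then scintillation counting.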
`CC1=CC2=NCC(C(=O)c3ccc(OCc4ccc(Cl)cc4)cc3)CN2C=C1.[O-][Cl+3]([O-])([O-])O` (configuration not stated) showed an IC50 of 12 µM. `CC1=CC2=NCC(C(=O)c3ccc(-c4ccc(C#N)cc4)cc3)CN2C=C1.Cl` (configuration not stated) showed an IC50 of 12 µM. `CC1=CC2=NCC(C(=O)c3ccc(-c4ccc(Br)cc4)cc3)CN2C(C)=C1` (configuration not stated) showed an IC50 of 188 µM. `CC1=CC2=NCC(C(=O)c3ccc4cc(C)ccc4c3)CN2C(C)=C1.[O-][Cl+3]([O-])([O-])O` (configuration not stated) gave an IC50 of 53 µM. With `COc1ccc(-c2ccc(C(=O)C3CN=C4C=C(C)C=CN4C3)cc2)cc1.Cl` (configuration not stated) the IC50 was 60 µM.

Biological target: T2, Nitric oxide synthase, inducible (Mus musculus, UniProt P29477)
T2 sequence (P29477 whole entry): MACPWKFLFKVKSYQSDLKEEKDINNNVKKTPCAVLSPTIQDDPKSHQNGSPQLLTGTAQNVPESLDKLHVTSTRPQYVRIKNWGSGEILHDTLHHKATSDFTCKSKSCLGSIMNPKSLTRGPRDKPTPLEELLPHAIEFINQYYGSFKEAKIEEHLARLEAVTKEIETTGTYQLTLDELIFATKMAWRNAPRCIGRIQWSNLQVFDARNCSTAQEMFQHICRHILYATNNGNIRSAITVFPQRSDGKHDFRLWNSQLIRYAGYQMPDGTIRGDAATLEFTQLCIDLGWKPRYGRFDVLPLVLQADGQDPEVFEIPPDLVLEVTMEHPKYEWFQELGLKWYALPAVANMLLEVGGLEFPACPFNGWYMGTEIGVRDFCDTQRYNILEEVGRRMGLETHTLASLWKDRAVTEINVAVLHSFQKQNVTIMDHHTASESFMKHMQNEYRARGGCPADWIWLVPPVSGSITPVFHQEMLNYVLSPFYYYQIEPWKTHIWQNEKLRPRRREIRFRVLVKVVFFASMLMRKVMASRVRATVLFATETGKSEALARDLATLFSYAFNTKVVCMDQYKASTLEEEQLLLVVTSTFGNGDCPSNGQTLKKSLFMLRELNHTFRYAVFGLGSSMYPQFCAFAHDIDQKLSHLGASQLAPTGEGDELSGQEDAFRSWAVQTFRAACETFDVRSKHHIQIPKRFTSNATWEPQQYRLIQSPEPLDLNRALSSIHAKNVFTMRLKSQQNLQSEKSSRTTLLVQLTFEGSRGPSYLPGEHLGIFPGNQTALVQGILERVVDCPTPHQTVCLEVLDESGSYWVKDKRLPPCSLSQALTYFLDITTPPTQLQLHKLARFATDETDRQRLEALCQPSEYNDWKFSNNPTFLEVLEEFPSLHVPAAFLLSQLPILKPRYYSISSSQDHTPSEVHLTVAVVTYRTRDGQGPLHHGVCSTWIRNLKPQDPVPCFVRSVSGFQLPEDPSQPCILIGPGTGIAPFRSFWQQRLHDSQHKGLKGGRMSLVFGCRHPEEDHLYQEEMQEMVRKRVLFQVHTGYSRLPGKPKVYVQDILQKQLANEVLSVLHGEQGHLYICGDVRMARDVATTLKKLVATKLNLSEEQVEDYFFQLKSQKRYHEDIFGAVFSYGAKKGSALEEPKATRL
Test: Inhibition of mouse recombinant iNOS expressed in Escherichia coli assessed as conversion of [14C]L-arginine to [14C]L-citrulline by radioactive assay
With `CC1=CC2=NCC(C(=O)c3ccc(-c4ccc(Br)cc4)cc3)CN2C=C1.[O-][Cl+3]([O-])([O-])O` (configuration not stated) the IC50 was 28 µM.

Biological target: T3, Nitric oxide synthase, inducible (Mus musculus) (UniProt P29477)
T3 sequence (whole entry): T2 sequence (P29477 whole entry)
Test: Binding affinity to oxygenase domain of mouse iNOS at 100 uM assessed as formation of enzyme-Fe3-ImH complex by UV-visible spectra analysis
For `CC1=CC2=NCC(C(=O)c3ccc4cc(C)ccc4c3)CN2C=C1.[O-][Cl+3]([O-])([O-])O` (configuration not stated), the Activity was “Active”. For `N=C(NCCC[C@H](N)C(=O)O)N[N+](=O)[O-]`, the Activity was “Active”. With `CC1=CC2=NCC(C(=O)c3ccc(-c4ccc(C#N)cc4)cc3)CN2C=C1.Cl` (configuration not stated) the Activity was “Active”. For `O=C(c1ccc(Cl)c(Cl)c1)C1CN=C2C=CC=CN2C1.[O-][Cl+3]([O-])([O-])O` (configuration not stated), the Activity was “Active”. For `COc1ccc(C(=O)C2CN=C3C=C(C)C=CN3C2)cc1F.[O-][Cl+3]([O-])([O-])O` (configuration not stated), the Activity was “Active”. For `CC1=CC=CC2=NCC(C(=O)c3ccc(F)cc3)CN12.[O-][Cl+3]([O-])([O-])O` (configuration not stated), the Activity was “Active”. In the case of `CC1=CC2=NCC(C(=O)c3ccc4cc(C)ccc4c3)CN2C(C)=C1.[O-][Cl+3]([O-])([O-])O` (configuration not stated), the Activity is reported as “Active”. For `COc1ccc(-c2ccc(C(=O)C3CN=C4C=C(C)C=CN4C3)cc2)cc1.Cl` (configuration not stated), the Activity was “Active”. With `CC1=CC2=NCC(C(=O)c3ccc(-c4ccc(Br)cc4)cc3)CN2C=C1.[O-][Cl+3]([O-])([O-])O` (configuration not stated) the Activity was “Active”.

Biological target: T2, Nitric oxide synthase, inducible
Test: Inhibition of mouse iNOS expressed in insect Sf9 cells by competitive binding assay
With `CC1=CC2=NCC(C(=O)c3ccc4cc(C)ccc4c3)CN2C=C1.[O-][Cl+3]([O-])([O-])O` (configuration not stated) the Ki was 23 µM. `COc1ccc(-c2ccc(C(=O)C3CN=C4C=C(C)C=CN4C3)cc2)cc1.Cl` (configuration not stated) gave a Ki of 15 µM. For `CC1=CC2=NCC(C(=O)c3ccc(-c4ccc(Br)cc4)cc3)CN2C=C1.[O-][Cl+3]([O-])([O-])O` (configuration not stated), the Ki was 14 µM.

Biological target: Nitric oxide synthase 1 (Rattus norvegicus, UniProt P29476)
Sequence (P29476 whole entry): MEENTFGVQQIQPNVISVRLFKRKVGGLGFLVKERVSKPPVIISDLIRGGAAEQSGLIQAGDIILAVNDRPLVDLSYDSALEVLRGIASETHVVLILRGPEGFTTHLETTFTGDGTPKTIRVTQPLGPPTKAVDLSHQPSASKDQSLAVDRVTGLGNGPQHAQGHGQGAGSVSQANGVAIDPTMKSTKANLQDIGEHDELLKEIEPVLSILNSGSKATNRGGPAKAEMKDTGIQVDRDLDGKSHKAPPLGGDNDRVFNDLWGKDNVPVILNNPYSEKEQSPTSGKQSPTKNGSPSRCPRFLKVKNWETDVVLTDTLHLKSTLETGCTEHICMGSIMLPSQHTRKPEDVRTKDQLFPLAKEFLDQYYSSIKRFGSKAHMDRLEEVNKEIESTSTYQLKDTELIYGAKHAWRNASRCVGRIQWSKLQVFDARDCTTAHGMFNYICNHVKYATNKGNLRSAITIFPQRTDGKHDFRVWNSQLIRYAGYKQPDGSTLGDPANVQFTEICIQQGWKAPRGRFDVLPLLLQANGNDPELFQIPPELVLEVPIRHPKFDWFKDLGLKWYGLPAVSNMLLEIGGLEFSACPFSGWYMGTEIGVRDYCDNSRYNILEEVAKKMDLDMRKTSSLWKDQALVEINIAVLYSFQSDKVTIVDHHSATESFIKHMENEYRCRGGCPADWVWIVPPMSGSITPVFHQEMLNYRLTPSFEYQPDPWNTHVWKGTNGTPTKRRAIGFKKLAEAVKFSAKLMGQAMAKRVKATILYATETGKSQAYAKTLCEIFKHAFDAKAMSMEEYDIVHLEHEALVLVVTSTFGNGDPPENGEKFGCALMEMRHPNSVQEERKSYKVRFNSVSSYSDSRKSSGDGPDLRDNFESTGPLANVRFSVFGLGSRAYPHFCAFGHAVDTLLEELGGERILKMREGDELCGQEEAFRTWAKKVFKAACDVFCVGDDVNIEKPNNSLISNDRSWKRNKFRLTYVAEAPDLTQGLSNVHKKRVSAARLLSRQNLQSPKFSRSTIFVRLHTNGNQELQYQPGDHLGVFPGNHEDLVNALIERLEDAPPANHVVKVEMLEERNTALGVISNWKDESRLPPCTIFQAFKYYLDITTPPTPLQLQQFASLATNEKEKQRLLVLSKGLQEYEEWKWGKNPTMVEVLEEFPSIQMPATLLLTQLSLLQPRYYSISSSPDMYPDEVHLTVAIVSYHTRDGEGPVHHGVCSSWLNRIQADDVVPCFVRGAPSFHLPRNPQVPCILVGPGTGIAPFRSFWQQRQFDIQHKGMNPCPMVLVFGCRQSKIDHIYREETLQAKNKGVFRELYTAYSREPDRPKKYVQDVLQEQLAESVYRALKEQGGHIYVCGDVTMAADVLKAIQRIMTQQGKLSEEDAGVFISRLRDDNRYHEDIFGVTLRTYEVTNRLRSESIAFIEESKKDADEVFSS
Test: Inhibition of rat recombinant nNOS expressed in Saccharomyces cerevisiae assessed as conversion of [gamma-14C]L-arginine to [14C]L-citrulline by radioactive assay
Summary of the method: as §1
`CC1=CC2=NCC(C(=O)c3ccc(-c4ccc(C#N)cc4)cc3)CN2C=C1.Cl` (configuration not stated) showed an IC50 of 128 µM. Work on `CC1=CC2=NCC(C(=O)c3ccc4cc(C)ccc4c3)CN2C(C)=C1.[O-][Cl+3]([O-])([O-])O` (configuration not stated) yielded an IC50 of 60 µM. For `COc1ccc(-c2ccc(C(=O)C3CN=C4C=C(C)C=CN4C3)cc2)cc1.Cl` (configuration not stated), the IC50 was 87 µM.

— ChEMBL document CHEMBL1152488, “Synthesis and evaluation of pyrido[1,2-a]pyrimidines as inhibitors of nitric oxide synthases” (Eur J Med Chem, 2009)
